Laboratory results published in ChEMBL document CHEMBL1131138, “A novel class of orally active non-peptide bradykinin B2 receptor antagonists. 3. Discovering bioisosteres of the imidazo[1,2-a] pyridine moiety” (J Med Chem, 1998).

Experiments:
B2 bradykinin receptor [1] = target: T1, B2 bradykinin receptor (Homo sapiens, UniProt P30411); test: Inhibition specific binding of [3H]BK (1.0 nM) to human Bradykinin receptor B2 which was expressed in CHO (Chinese hamster ovary) cells by 50%.; assay type: cell-based
T1 sequence (P30411 whole entry): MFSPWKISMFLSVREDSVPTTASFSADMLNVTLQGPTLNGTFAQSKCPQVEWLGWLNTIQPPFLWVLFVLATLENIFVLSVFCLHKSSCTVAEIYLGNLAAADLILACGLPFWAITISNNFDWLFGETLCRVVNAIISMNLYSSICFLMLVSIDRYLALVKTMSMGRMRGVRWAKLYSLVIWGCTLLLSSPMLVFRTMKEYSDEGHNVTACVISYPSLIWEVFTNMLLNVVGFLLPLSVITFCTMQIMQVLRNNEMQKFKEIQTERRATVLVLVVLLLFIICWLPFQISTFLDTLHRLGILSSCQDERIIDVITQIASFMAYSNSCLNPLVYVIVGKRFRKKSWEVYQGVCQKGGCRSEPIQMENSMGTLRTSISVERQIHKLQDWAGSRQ
Outline: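 CHO (dhfr−) cells stably expressing human B2 receptor, seeded at 3.0 × 10^4 cells/well and cultured 1 day. Whole cells incubated with 1.0 nM [3H]BK plus compound for 2 h at 4 °C in HEPES/N-methyl-D-glucamine buffer pH 7.2 with bacitracin, enalaprilat and BSA. Washed, solubilized in SDS/NaOH and counted. Nonspecific binding with 1 μM BK; DMSO below 3%; three experiments.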

B2 bradykinin receptor [2] = target: T1, B2 bradykinin receptor; test: Concentration required to inhibit specific binding of [3H]BK (1.2 nM) to A-431 cells (human epidermoid carcinoma) which express Bradykinin receptor B2 by 50%.; assay type: cell-based
B2 bradykinin receptor [3] = target: T2, B2 bradykinin receptor (Cavia porcellus, UniProt O70526); test: Concentration required to inhibit specific binding of [ 3H]BK (0.06 nM) to Bradykinin receptor B2 in guinea pig ileum membrane preparations by 50%.; assay type: cell membranes
T2 sequence (O70526 whole entry): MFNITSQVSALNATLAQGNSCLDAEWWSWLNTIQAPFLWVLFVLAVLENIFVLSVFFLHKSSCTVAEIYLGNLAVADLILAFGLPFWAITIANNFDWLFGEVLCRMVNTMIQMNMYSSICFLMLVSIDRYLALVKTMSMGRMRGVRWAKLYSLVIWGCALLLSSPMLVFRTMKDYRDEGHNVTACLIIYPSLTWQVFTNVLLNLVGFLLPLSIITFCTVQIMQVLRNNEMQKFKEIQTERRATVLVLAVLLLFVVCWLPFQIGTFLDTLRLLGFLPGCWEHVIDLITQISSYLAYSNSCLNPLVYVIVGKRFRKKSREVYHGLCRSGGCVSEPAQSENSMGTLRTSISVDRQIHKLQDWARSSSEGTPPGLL
Outline: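 Ileal membranes from male Hartley guinea pigs (0.2 mg protein/mL) in TES buffer pH 6.8 with phenanthroline, bacitracin, DTT, captopril and BSA. Incubated with 0.06 nM [3H]BK plus compound for 60 min at room temperature, then filtered through GF/B and counted by scintillation.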

Cavia porcellus [4] = test: Compound tested in vivo for inhibition of Bradykinin induced Bronchoconstriction in anaesthetized guinea pig at 1 mg/kg, po; assay type: functional
Outline: (§1)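 Male Hartley guinea pigs (470–750 g), fasted overnight, anesthetized with ip pentobarbital (30 mg/kg) and ventilated at 10 mL/kg, 60 breaths/min. Given alcuronium (0.5 mg/kg iv) and propranolol (10 mg/kg sc). BK 5 μg/kg iv, with bronchoconstriction read as peak pulmonary insufflation pressure (modified Konzett–Rössler).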

Cavia porcellus [5] = test: In vivo inhibition of Bradykinin induced Bronchoconstriction in anaesthetized guinea pig following 1 mg/kg p.o.; assay type: functional; settings: route oral; outline: as §1
Cavia porcellus [6] = test: Inhibition of Bradykinin induced Bronchoconstriction in anaesthetized guinea pig at 0.32mg/kg, po; assay type: functional; outline: as §1

| Structure (SMILES) | IC50 (B2 bradykinin receptor [1]) [nM] | IC50 (B2 bradykinin receptor [2]) [nM] | IC50 (B2 bradykinin receptor [3]) [nM] | inhibition in vivo at 1 mg/kg (Cavia porcellus [4]) [%] | inhibition in vivo at 1 mg/kg (Cavia porcellus [5]) [%] | inhibition in vivo at 0.32 mg/kg (Cavia porcellus [6]) [%] |
| --- | --- | --- | --- | --- | --- | --- |
| CNC(=O)c1ccc(/C=C/C(=O)NCC(=O)N(C)c2ccc(Cl)c(COc3cccc4oc(C)nc34)c2Cl)cc1 | 1100 | 860 | 380 | – | – | – |
| CNC(=O)c1ccc(/C=C/C(=O)NCC(=O)N(C)c2ccc(Cl)c(COc3cccc4c3nc(OC)n4C)c2Cl)cc1 | 2.2 | – | 0.83 | 21.7 | – | – |
| CNC(=O)c1ccc(/C=C/C(=O)NCC(=O)N(C)c2ccc(Cl)c(COCc3cccc(C)n3)c2Cl)cc1 | > 10000 | > 10000 | > 10000 | – | – | – |
| CNC(=O)c1ccc(/C=C/C(=O)NCC(=O)N(C)c2ccc(Cl)c(COc3cccc4ccc(C)nc34)c2Cl)cc1 | 1.1 | 1.3 | 0.51 | – | 81.9 | 67.4 |
| CNC(=O)c1ccc(/C=C/C(=O)NCC(=O)N(C)c2ccc(C)c(COc3cccc4c3nc(OC)n4C)c2C)cc1 | 7.2 | – | 1.6 | 59.7 | – | – |
| CNC(=O)c1ccc(/C=C/C(=O)NCC(=O)N(C)c2ccc(Cl)c(COc3cccc4c3nc(C)n4C)c2Cl)cc1 | 67 | 43 | 9.1 | – | – | – |
| CNC(=O)c1ccc(/C=C/C(=O)NCC(=O)N(C)c2ccc(Cl)c(COc3cccc4nc(C)cnc34)c2Cl)cc1 | 2900 | 4300 | 170 | – | – | – |
| CNC(=O)c1ccc(/C=C/C(=O)NCC(=O)N(C)c2ccc(Cl)c(COc3cccc4cnc(C)nc34)c2Cl)cc1 | 56 | 59 | 110 | – | – | – |
| CCc1nc2c(OCc3c(Cl)ccc(N(C)C(=O)CNC(=O)/C=C/c4ccc(C(=O)NC)cc4)c3Cl)cccc2n1C | 22 | – | 8.7 | 31.7 | – | – |
| CNC(=O)c1ccc(/C=C/C(=O)NCC(=O)N(C)c2ccc(Cl)c(COc3cccnc3-n3c(C)ccc3C)c2Cl)cc1 | 2000 | 3500 | 350 | – | – | – |
| CNC(=O)c1ccc(/C=C/C(=O)NCC(=O)N(C)c2ccc(Cl)c(COc3cccc4ncc(C)nc34)c2Cl)cc1 | 5.2 | 3.1 | 1 | – | – | – |
| CNC(=O)c1ccc(/C=C/C(=O)NCC(=O)N(C)c2ccc(Cl)c(COc3ccc4ccc(C)nc4c3)c2Cl)cc1 | – | > 10000 | > 10000 | – | – | – |
| CC(=O)Nc1ccc(/C=C/C(=O)NCC(=O)N(C)c2ccc(Cl)c(COc3cccc4ncc(C)nc34)c2Cl)cc1 | 2.5 | – | 2.4 | 28.6 | – | – |
| CNC(=O)c1ccc(/C=C/C(=O)NCC(=O)N(C)c2ccc(Cl)c(COc3cccc4cnc(C)cc34)c2Cl)cc1 | – | > 10000 | > 10000 | – | – | – |
